According to ChEMBL document CHEMBL1141332, “Cytotoxic metabolites from an Indonesian sponge Lendenfeldia sp” (J Nat Prod, 2007):
pIC50: −log10 of the molar value.

Experiments:
T47D [1] = assay: Inhibition of human T47D cells assessed as cell viability under normoxic condition after 48 hrs; format: functional, cell-based
Summary of the method: (§1)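 Neutral Red proliferation/viability assay on T47D or MDA-MB-231 cells kept in DMEM/F12 with 10% FCS at 37 °C under 5% CO2, with 48 h compound exposure. Read-out was OD540, and % inhibition = 1 − OD540(treated)/OD540(control). IC50 was derived from the concentration–response data.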

[2] = target: T1, Hypoxia inducible factors; HIF-1-alpha, HIF-2-alpha (Homo sapiens, UniProt Q16665+Q99814); assay: Inhibition of HIF1 activity in human T47D cells by cell based reporter assay
Summary of the method: (§2)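 T47D cells grown in DMEM/F12 with glutamine, 10% FCS and penicillin/streptomycin at 37 °C under 5% CO2, then transiently transfected with the pHRE-TK-Luc reporter. Compounds from DMSO stocks were tested at half-log concentrations for 16 h, with luciferase read-out. IC50 was taken from curve fits of triplicate experiments.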

MDA-MB-231 [3] = assay: Inhibition of human MDA-MB-231 cells assessed as cell viability under hypoxic condition after 48 hrs; format: functional, cell-based; conditions: MDA-MB-231, 48 h; summary of the method: as §1
MDA-MB-231 [4] = assay: Inhibition of human MDA-MB-231 cells assessed as cell viability under normoxic condition after 48 hrs; format: functional, cell-based; conditions: MDA-MB-231, 48 h; summary of the method: as §1
T47D [5] = assay: Inhibition of human T47D cells assessed as cell viability under hypoxic condition after 48 hrs; format: functional, cell-based; summary of the method: as §1
T47D [6] = assay: Cell viability of human T47D cells under hypoxic condition after 16 hrs; format: functional, cell-based
[7] = target: T1, Hypoxia inducible factors; HIF-1-alpha, HIF-2-alpha; assay: Inhibition of 1, 10-phenanthroline-induced HIF1 activity in human T47D cells by cell based reporter assay; summary of the method: as §2

Question: `COc1ccc2c(O)c(O)ccc2c1-c1c(OC)ccc2c(O)c(O)ccc12` was tested. Which pIC50 (T47D [1]) did it give?
Answer: 5.06

Question: And the IC50 [2]?
Answer: 4.3 µM

Question: And the pIC50 (MDA-MB-231 [3])?
Answer: 5.15

Question: And the pIC50 (MDA-MB-231 [4])?
Answer: 5.22

Question: And the pIC50 (T47D [5])?
Answer: 5.08

Question: And the pIC50 (T47D [6])?
Answer: 4.72

Question: What about the IC50 [7] of the same compound?
Answer: 5.1 µM
